Assay results taken from ChEMBL document CHEMBL1154371, “Cytotoxic xanthone constituents of the stem bark of Garcinia mangostana (mangosteen)” (J Nat Prod, 2009).
The source made the active and inactive calls. The rule behind the calls is not given here.

Experiments:
[1] = target: T1, Nuclear factor NF-kappa-B p105 subunit (Homo sapiens, UniProt P19838); experiment: Inhibition of p50 after 1 hr by ELISA
T1 sequence (P19838 whole entry): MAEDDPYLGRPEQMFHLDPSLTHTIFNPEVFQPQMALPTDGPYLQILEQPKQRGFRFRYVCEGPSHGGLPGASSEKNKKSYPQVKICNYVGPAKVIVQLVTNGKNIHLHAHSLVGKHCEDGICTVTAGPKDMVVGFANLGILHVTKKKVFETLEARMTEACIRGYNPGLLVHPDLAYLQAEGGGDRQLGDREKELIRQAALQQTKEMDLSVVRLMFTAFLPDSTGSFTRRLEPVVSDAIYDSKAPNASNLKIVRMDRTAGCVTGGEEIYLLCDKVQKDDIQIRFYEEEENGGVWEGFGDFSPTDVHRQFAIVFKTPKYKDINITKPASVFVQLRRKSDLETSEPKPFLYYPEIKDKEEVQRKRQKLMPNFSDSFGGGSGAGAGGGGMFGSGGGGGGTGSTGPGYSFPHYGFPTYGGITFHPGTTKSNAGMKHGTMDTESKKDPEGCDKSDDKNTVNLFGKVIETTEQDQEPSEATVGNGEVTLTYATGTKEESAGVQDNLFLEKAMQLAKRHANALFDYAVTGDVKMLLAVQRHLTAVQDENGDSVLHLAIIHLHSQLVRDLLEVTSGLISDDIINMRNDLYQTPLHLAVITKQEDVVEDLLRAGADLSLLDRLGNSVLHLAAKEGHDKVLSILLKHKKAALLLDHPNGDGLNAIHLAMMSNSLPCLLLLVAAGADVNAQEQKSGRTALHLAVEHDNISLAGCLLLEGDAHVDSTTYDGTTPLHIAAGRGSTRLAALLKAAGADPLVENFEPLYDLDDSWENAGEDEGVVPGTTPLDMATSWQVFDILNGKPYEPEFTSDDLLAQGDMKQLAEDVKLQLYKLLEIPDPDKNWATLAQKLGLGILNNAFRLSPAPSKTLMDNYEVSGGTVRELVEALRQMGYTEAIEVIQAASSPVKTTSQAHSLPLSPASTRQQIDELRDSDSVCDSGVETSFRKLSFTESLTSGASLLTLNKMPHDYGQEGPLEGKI

HT-29 [2] = experiment: Cytotoxicity against human HT-29 cells; type: functional; details: read-out: ED50 (the source's name)
Outline: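 HT-29 human colon cancer cells. Camptothecin was the positive control. Cytotoxic potency is given as ED50.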

Transcription factor p65 = Transcription factor p65 (Homo sapiens, UniProt Q04206); experiment: Inhibition of nuclear factor NF-kappa-B p65 subunit after 1 hr by ELISA
Sequence of Transcription factor p65 (Q04206 whole entry): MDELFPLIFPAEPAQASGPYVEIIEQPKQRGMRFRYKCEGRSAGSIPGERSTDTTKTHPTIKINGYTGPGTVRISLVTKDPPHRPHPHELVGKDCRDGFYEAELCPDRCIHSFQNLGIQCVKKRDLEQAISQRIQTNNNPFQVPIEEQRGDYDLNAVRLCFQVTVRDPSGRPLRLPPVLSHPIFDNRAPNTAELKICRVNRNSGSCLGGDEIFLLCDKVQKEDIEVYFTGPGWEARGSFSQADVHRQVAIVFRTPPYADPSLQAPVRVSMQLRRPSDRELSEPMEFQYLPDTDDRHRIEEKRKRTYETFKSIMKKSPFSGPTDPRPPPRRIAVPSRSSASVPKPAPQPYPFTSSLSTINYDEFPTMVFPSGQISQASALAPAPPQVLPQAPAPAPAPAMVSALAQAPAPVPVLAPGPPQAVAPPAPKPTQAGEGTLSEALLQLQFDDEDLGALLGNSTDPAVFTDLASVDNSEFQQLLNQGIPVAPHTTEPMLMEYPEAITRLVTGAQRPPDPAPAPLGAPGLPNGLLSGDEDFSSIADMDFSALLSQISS

HT-29 [3] = experiment: Growth inhibition of human HT-29 cells implanted at intraperitoneal compartment of NCr nu/nu mouse at 2.5 mg/kg to 20 mg/kg by hollow fiber assay; type: functional, organism-based
Outline: (§1)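 Cells were loaded into hollow fibers and implanted at the intraperitoneal site of mice. Compound was given at 2.5, 5, 10 and 20 mg/kg. Paclitaxel at 20 mg/kg was the positive control.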

LNCaP = experiment: Growth inhibition of human LNCAP cells implanted at intraperitoneal compartment of NCr nu/nu mouse at 2.5 mg/kg to 20 mg/kg by hollow fiber assay; type: functional, organism-based; outline: as §1
MCF7 = experiment: Growth inhibition of human MCF7 cells implanted at intraperitoneal compartment of NCr nu/nu mouse at 2.5 mg/kg to 20 mg/kg by hollow fiber assay; type: functional, organism-based

Row | Compound | IC50 [1] | EC50 (HT-29 [2]) | IC50 (Transcription factor p65) | growth inhibition (GI) (HT-29 [3]) | growth inhibition (GI) (LNCaP) | growth inhibition (GI) (MCF7)
1 | COc1c(O)cc2oc3cc4c(c(O)c3c(=O)c2c1CC=C(C)C)C=CC(C)(C)O4 [MANGOSTANIN] | > 20 µM | 9.1 µM | > 20 µM |  |  | 
2 | CC(C)=CCc1c(O)c(CC=C(C)C)c2oc3c(O)cccc3c(=O)c2c1O [8-DEOXYGARTANIN] | > 20 µM | > 10 µM | 11.3 µM |  |  | 
3 | CC(C)=CCc1c(O)c(CC=C(C)C)c2oc3c(O)ccc(O)c3c(=O)c2c1O [GARTANIN] | > 20 µM | > 10 µM | 19 µM |  |  | 
4 | CC[C@@]1(O)C(=O)OCc2c1cc1n(c2=O)Cc2cc3ccccc3nc2-1 [CAMPTOTHECIN] |  | 0.06 µM |  |  |  | 
5 | COc1cc2oc3cc(O)c(OC)c(CC=C(C)C)c3c(=O)c2c2c1CC(O)C(C)(C)O2 (stereo not given) | > 20 µM |  | > 20 µM |  |  | 
6 | COc1cc2oc3cc(O)c(OC)c(CC=C(C)C)c3c(=O)c2c(O)c1CC=C(C)C | 7.5 µM | 1.7 µM | 12.1 µM |  |  | 
7 | COc1c(O)cc2oc3cc4c(c(O)c3c(=O)c2c1CC=C(C)C)[C@@H](c1c(O)c(CC=C(C)C)c(O)c2c(=O)c3c(CC=C(C)C)c(OC)c(O)cc3oc12)[C@H](C(C)(C)O)O4 [CRATOXYXANTHONE] | > 20 µM |  | > 20 µM |  |  | 
8 | COc1c(O)cc2oc3cc(O)c4c(c3c(=O)c2c1CC=C(C)C)OC(C)(C)C(O)C4 (stereo not given) | > 20 µM |  | > 20 µM |  |  | 
9 | COc1c(O)cc2oc3cc(O)c(CC=C(C)C)c(O)c3c(=O)c2c1CCC(C)(C)O [GARCINONE D] | > 20 µM | 2.3 µM | 3.2 µM |  |  | 
10 | COc1c(O)cc2oc3cc4c(c(O)c3c(=O)c2c1CC=C(C)C)CCC(C)(C)O4 |  | 4.9 µM |  |  |  | 
11 | COc1c(O)cc2oc3cc4c(c(O)c3c(=O)c2c1CC=C(C)C)C[C@H](C(C)(C)O)O4 |  | > 10 µM |  |  |  | 
12 | COc1c(O)cc2oc3cc(O)c(CC=C(C)C)c(O)c3c(=O)c2c1CC=C(C)C [MANGOSTIN] | > 20 µM | 1.7 µM | 15.9 µM | inactive | inactive | inactive
